Source: PubChem
GASC1 inh: blocks human GASC-1 (KDM4C) demethylase activity. Q9H3R0. GST-KDM4C 2-372, H3K9me3 peptide, LANCE TR-FRET. inhibition, % at 12.5 µM. 96,000 tested, 0.15% active. AID 720574;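 active = mean replicate inhibition above about 25%, with at least 55% of replicates also reaching it, limit read from the data, passing the limit was not always enough; inconclusive = only one of those two conditions met; inactive = neither condition met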
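material = GST-tagged GASC-1 (JMJD2C) catalytic fragment, aa 2-372 | amount = enzyme final amount 10 nM | medium = HEPES buffer, pH 7.5, plus ascorbate | also added = H3K9me3 peptide substrate, Fe(II), 2-oxoglutarate | dosing = single dose | times = 30 min demethylation and 1 h detection at room temperature | detection = LANCE TR-FRET | read-out basis = Fall in 671/618 emission ratio as inhibition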
T cruzi growth-1: T. cruzi proliferation inhibition | T. cruzi beta-gal in NIH3T3, GalScreen luminescence, 90 h | inhibition, % at 8.34 µM | 77,000 tested, 5.9% active;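 active = mean inhibition above about 93%, with at least 55% of replicates each passing it, limit read from the data, passing the limit was not always enough; inconclusive = only one of those two conditions holds; inactive = neither condition holds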
IDH1 mut inh: IDH1 R132H (human) inhibition | 70,000 tested, 0.18% active | O75874 | inhibition, % at 10 µM | IDH1 R132H reductase, diaphorase/resazurin fluorescence, 60 min; in the data active = inhibition above about 34%; inconclusive = no clear call, values can overlap the other calls; inactive = below about 11%
Target sequence (O75874 whole entry R132H): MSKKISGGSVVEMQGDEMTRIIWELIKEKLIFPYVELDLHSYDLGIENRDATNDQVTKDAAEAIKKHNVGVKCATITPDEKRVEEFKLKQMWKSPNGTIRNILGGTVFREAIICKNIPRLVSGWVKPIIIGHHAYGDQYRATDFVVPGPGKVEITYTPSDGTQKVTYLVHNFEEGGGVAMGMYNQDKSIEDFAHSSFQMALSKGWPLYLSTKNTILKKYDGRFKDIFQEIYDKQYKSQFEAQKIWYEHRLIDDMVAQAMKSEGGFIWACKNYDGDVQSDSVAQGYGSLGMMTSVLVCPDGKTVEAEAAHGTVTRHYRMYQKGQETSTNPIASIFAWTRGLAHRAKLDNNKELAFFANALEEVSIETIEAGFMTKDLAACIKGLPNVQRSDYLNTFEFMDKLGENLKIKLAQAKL
T cruzi growth-2: blocks T. cruzi growth in NIH3T3 host cells; shares compounds with T cruzi growth-1; T. cruzi beta-gal in NIH3T3, GalScreen luminescence, 90 h; inhibition, % at 8.35 µM; 5,600 tested, 72% active; AID 651739;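 active = mean replicate inhibition above about 95% and at least 55% of replicates individually reaching it, limit read from the data; inconclusive = only one of the two criteria is met; inactive = neither criterion is met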
T cruzi growth-3: inhibitors of T. cruzi proliferation; shares compounds with T cruzi growth-1; T. cruzi beta-gal in NIH3T3, GalScreen luminescence, 90 h; inhibition, % at 2.09 µM; 5,600 tested, 21% active;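 active = mean inhibition above about 95%, with at least 55% of replicates also reaching it, limit read from the data; inconclusive = meets just one of the two conditions; inactive = meets neither condition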
3T3 cytotox: kills mouse NIH/3T3 fibroblasts. shares compounds with T cruzi growth-1. NIH/3T3 viability, CellTiter-Glo ATP luminescence, 90 h. cytotoxicity (signal decrease), % at 8.35 µM. 5,600 tested, 14% active;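 active = mean signal decrease across replicates above about 35% based on untreated-well scatter, with enough replicates individually passing, limit read from the data; inconclusive = no rule stated though some were filed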
3T3 cytotox 2: NIH/3T3 (mouse) viability loss | shares compounds with T cruzi growth-1 | NIH/3T3 viability, CellTiter-Glo ATP luminescence, 90 h | inhibition, % at 24.9 µM | 5,600 tested, 56% active | AID 651744;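 active = mean loss of cell viability signal at or above a set limit, and enough replicates individually reaching it; inconclusive = meets only the mean limit or only the replicate share; inactive = meets neither condition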
Each line names hits and unclear results; the compound was inactive in the other large screens (follow-up assays come after a bar, where shown). This excerpt belongs to a sample that is enriched for hits.

CO[C@@H](CN(C)C(=O)Nc1ccc(C(F)(F)F)cc1)[C@H](C)CN(Cc1ccccc1Cl)[C@H](C)CO	none
COCC#Cc1ccc2c(c1)O[C@H](CN(C)S(=O)(=O)c1ccc(F)cc1)[C@H](C)CN([C@H](C)CO)S2(=O)=O	none
C[C@H]1CCCCO[C@@H](CN(C)C(=O)C2CCCCC2)[C@@H](C)CN([C@@H](C)CO)C(=O)c2cc(NC(=O)Nc3ccc(C(F)(F)F)cc3)ccc2O1	T cruzi growth-1 120 | T cruzi growth-2 96 | T cruzi growth-3 115 | 3T3 cytotox inactive | 3T3 cytotox 2 inactive
C[C@@H]1CN([C@H](C)CO)S(=O)(=O)c2ccc(C#Cc3ccccc3)cc2O[C@@H]1CN(C)C	none
CCOc1ccc(NC(=O)CSc2nnc(-c3cccs3)n2C)cc1	none (no result: GASC1 inh, T cruzi growth-1)
CCCN(C)C[C@H]1OCCCC[C@@H](C)Oc2ccc(NC(=O)Nc3ccccc3)cc2C(=O)N([C@H](C)CO)C[C@@H]1C	none
CCc1cc2c(=O)n(-c3ccccc3)c(SCC(=O)Nc3ccc([N+](=O)[O-])cc3)nc2s1	none (no result: GASC1 inh, T cruzi growth-1)
COc1ccc(C#Cc2ccc3c(c2)O[C@H](CN(C)C)[C@@H](C)CN([C@@H](C)CO)S3(=O)=O)cc1	T cruzi growth-1 inconclusive | T cruzi growth-2 109 | T cruzi growth-3 inactive | 3T3 cytotox inactive | 3T3 cytotox 2 103
COCC#Cc1ccc([C@H]2[C@@H](CO)N3CCCCN(S(=O)(=O)c4ccccc4C)C[C@H]23)cc1	T cruzi growth-1 98 (no result: IDH1 mut inh) | T cruzi growth-2 98 | T cruzi growth-3 inactive | 3T3 cytotox inactive | 3T3 cytotox 2 107
C[C@H](CO)N1C[C@H](C)[C@H](CN(C)S(C)(=O)=O)Oc2cc(C#Cc3ccc(F)cc3)ccc2S1(=O)=O	T cruzi growth-1 115 | T cruzi growth-2 103 | T cruzi growth-3 inactive | 3T3 cytotox inactive | 3T3 cytotox 2 51
C[C@@H]1CCCCO[C@H](CN(C)C(=O)Nc2ccc(C(F)(F)F)cc2)[C@@H](C)CN([C@@H](C)CO)C(=O)c2cc(NS(=O)(=O)c3ccc(F)cc3)ccc2O1	none
C[C@H]1CCCCO[C@@H](CN(C)C(=O)Nc2ccc(C(F)(F)F)cc2)[C@@H](C)CN([C@@H](C)CO)C(=O)c2cc(NS(=O)(=O)c3ccc(F)cc3)ccc2O1	none (no result: IDH1 mut inh)
C[C@@H]1CN([C@@H](C)CO)C(=O)c2cc(NC(=O)Nc3ccc(F)cc3)ccc2O[C@@H](C)CCCCO[C@H]1CN(C)C	none
CN(CC(=O)Nc1ccc([N+](=O)[O-])cc1)S(=O)(=O)c1cc(Cl)ccc1Cl	none (no result: GASC1 inh, T cruzi growth-1)
C[C@@H]1CCCCO[C@H](CN(C)C(=O)Nc2ccc(C(F)(F)F)cc2)[C@H](C)CN([C@H](C)CO)C(=O)c2cc(NC(=O)CCC(F)(F)F)ccc2O1	T cruzi growth-1 106.8 | T cruzi growth-2 106.1 | T cruzi growth-3 105.2 | 3T3 cytotox inactive | 3T3 cytotox 2 inactive
COC(=O)C1=C(C)Nc2ncnn2C1c1ccccc1[N+](=O)[O-] (centres undefined)	none (no result: GASC1 inh, T cruzi growth-1)
CCn1c(=O)c(C(=O)NCC2CCCO2)c(O)c2ccccc21 (centres undefined)	none (no result: GASC1 inh, T cruzi growth-1)
O=C(CSc1nnnn1-c1ccccc1F)Nc1ccc(Br)cc1	none (no result: GASC1 inh, T cruzi growth-1)
C[C@H](CO)N1C[C@H](C)[C@H](CN(C)C(=O)c2ccccc2)Oc2cc(C3=CCCCC3)ccc2S1(=O)=O	T cruzi growth-1 102.8 | T cruzi growth-2 101.4 | T cruzi growth-3 inactive | 3T3 cytotox inactive | 3T3 cytotox 2 64.1
COc1ccc(NC(=O)Nc2ccc3c(c2)C(=O)N([C@H](C)CO)C[C@H](C)[C@H](CN(C)Cc2ccc(-c4ccccc4)cc2)O3)cc1	T cruzi growth-1 inconclusive | T cruzi growth-2 100.1 | T cruzi growth-3 inactive | 3T3 cytotox inactive | 3T3 cytotox 2 inactive
C/C=C/c1ccc2c(c1)O[C@@H](CN(C)Cc1ccncc1)[C@H](C)CN([C@H](C)CO)S2(=O)=O	T cruzi growth-1 102, IDH1 mut inh 43 | T cruzi growth-2 99 | T cruzi growth-3 104 | 3T3 cytotox inconclusive | 3T3 cytotox 2 69
COc1ccc(-c2cc(C(F)(F)F)n3nc(C(=O)NCCN4CCOCC4)c(Br)c3n2)cc1	none (no result: GASC1 inh, T cruzi growth-1)
Cc1ccc(NC(=O)COc2ccccc2)c(NC(=O)c2cccs2)c1	none (no result: GASC1 inh, T cruzi growth-1)
C[C@H](CO)N1C[C@H](C)[C@H](CN(C)Cc2ccc(Cl)c(Cl)c2)Oc2c(NC(=O)Nc3ccc4c(c3)OCO4)cccc2C1=O	T cruzi growth-1 inconclusive (no result: IDH1 mut inh) | T cruzi growth-2 101 | T cruzi growth-3 inactive | 3T3 cytotox inactive | 3T3 cytotox 2 27
NCCCc1nc2cc3ccccc3cc2[nH]1	none (no result: GASC1 inh, T cruzi growth-1)
COCC#Cc1ccc2c(c1)O[C@H](CN(C)Cc1ccccc1)[C@H](C)CN([C@H](C)CO)S2(=O)=O	none
CN(CCO)c1ccc(/C=N/NC(=O)c2ccccc2O)cc1	none (no result: GASC1 inh, T cruzi growth-1)
Cc1c(C(=O)C2C(=O)C(=O)N(Cc3cccnc3)C2c2ccccn2)cnn1-c1ccccc1 (centres undefined)	none (no result: GASC1 inh, T cruzi growth-1)
C/C=C/c1ccc2c(c1)O[C@H](CN(C)Cc1ccncc1)[C@H](C)CN([C@H](C)CO)S2(=O)=O	none
CCCC#Cc1ccc([C@@H]2[C@@H](CO)N(C(=O)CN3CCOCC3)[C@H]2C#N)cc1	T cruzi growth-1 inconclusive (no result: IDH1 mut inh)
Cc1ccc(S(=O)(=O)Nc2ccc3c(c2)C(=O)N([C@H](C)CO)C[C@H](C)[C@H](CN(C)S(=O)(=O)c2ccc(C)cc2)OCCCC[C@@H](C)O3)cc1	none (no result: IDH1 mut inh)
C[C@@H]1CN([C@@H](C)CO)C(=O)c2cc(NC(=O)Nc3ccccc3)ccc2O[C@@H](C)CCCCO[C@@H]1CN(C)Cc1ccc2c(c1)OCO2	T cruzi growth-1 96.7 (no result: IDH1 mut inh) | T cruzi growth-2 100.6 | T cruzi growth-3 inactive | 3T3 cytotox 42.2 | 3T3 cytotox 2 33.6
COc1ccc(NC(=O)CSc2nnc(N)s2)cc1Cl	none (no result: GASC1 inh, T cruzi growth-1)
C[C@H]1CN([C@@H](C)CO)C(=O)c2cc(NC(=O)Nc3ccc(F)cc3)ccc2O[C@H]1CN(C)Cc1ccc(-c2ccccc2)cc1	T cruzi growth-1 98.4 | T cruzi growth-2 102.1 | T cruzi growth-3 103.4 | 3T3 cytotox inactive | 3T3 cytotox 2 102.9
C[C@@H]1CN([C@H](C)CO)C(=O)c2cc(NC(=O)NC3CCCCC3)ccc2O[C@@H](C)CCCCO[C@H]1CN(C)C(=O)Nc1ccc(C(F)(F)F)cc1	none (no result: T cruzi growth-1)
Cc1noc(C)c1NC(=O)Nc1ccc2c(c1)C(=O)N(C)[C@@H]1CC[C@@H](CC(=O)N[C@@H]3CCN(Cc4ccccc4)C3)O[C@H]1CO2	none (no result: IDH1 mut inh)
